The record followed here is ChEMBL document CHEMBL1153117, “Synthesis of substituted aryloxy alkyl and aryloxy aryl alkyl imidazoles as antileishmanial agents” (Bioorg Med Chem Lett, 2010).

In brackets after ≈: the same amount, converted by molar mass.

Data set [1] relates to Leishmania donovani. Briefly: Antileishmanial activity against Leishmania donovani promastigotes at 10 ug/mL. The class given is functional. The method in brief: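 L. donovani promastigotes exposed in vitro to 10 µg/mL. Result expressed as percent inhibition.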
Data set [2] has as its system Leishmania donovani. Briefly: Antileishmanial activity against Leishmania donovani amastigotes. The class given is functional, organism-based. Summed up:
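Intracellular L. donovani amastigotes tested in vitro, with sodium stibogluconate, pentamidine and amphotericin B as controls. IC50 (µg/mL) was obtained by nonlinear regression of the concentration–response curve using the four-parameter Hill equation.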

Data set [3] can be described thus: Cytotoxicity against mouse J774A1 cells by MTT assay. The data set is classed as cell-based, J774.A1. The method in brief: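 Mouse macrophage line J-774-A-1 tested for cytotoxicity. Viability was read by MTT assay. CC50 (µg/mL) was estimated by the Huber and Koella method.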
(In general: Formazan colour is commonly taken as a measure of viable cells.)

Data set [4] in a line: (§1) Selectivity index, ratio of CC50 for mouse J774A1 cells to IC50 for Leishmania donovani amastigotes. The class given is functional, J774.A1. The method in brief:
(§2)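 Computed as CC50 in the J-774-A-1 macrophage MTT assay divided by anti-amastigote IC50. The IC50 came from a four-parameter Hill fit of the concentration–response curve.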

Data set [5] deals with Leishmania donovani. As to the kind of experiment: Antileishmanial activity against Leishmania donovani infected in hamster assessed inhibition of parasite growth at 50 mg/kg, ip for 10 days. The data set is classed as functional. The following applies: 240 h, route intraperitoneal. The method in brief: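 Hamster model (Mesocricetus auratus) infected with L. donovani. Dosed intraperitoneally at 50 mg/kg × 10. Read-out was percent inhibition of parasite growth.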

The subject of data set [6] is Leishmania donovani. Briefly: Antileishmanial activity against Leishmania donovani infected in hamster assessed inhibition of parasite growth at 40 mg/kg. The class given is functional.
Data set [7] has as its system J774.A1. The data set is described as §1. The class given is functional. The method in brief:
as §2

Data set [8] relates to Leishmania donovani. Briefly: Antileishmanial activity against Leishmania donovani infected in hamster assessed inhibition of parasite growth at 20 mg/kg. The class given is functional, organism-based. Details: dose 20 mg/kg; call rule not given here.
The subject of data set [9] is Leishmania donovani. As to the kind of experiment: Antileishmanial activity against Leishmania donovani promastigotes. The class given is functional, organism-based.
The subject of data set [10] is Leishmania donovani. Briefly: Antileishmanial activity against Leishmania donovani infected in hamster assessed inhibition of parasite growth at 8 mg/kg, iv for 5 days. The class given is functional. Conditions: 120 h.
[11] abbreviates: Leishmania donovani, read-out: IC50.

In data set [1], `C[C@@H](Cn1ccnc1)[C@@H](Oc1ccc(C(F)(F)F)cc1)c1ccccc1` (relative stereo) yielded an inhibition at 10 µg/mL of 100%. Further, in data set [2] (setting [11]), the IC50 was determined as 1.85 µg/mL (≈ 5.13 µM). In [3], this compound came in with a cytotoxic concentration (CC50) of 21.7 µg/mL (≈ 60.3 µM). Also, the “Ratio CC50/IC50” value in [4] is given as 11.75.
The compound `O=[N+]([O-])c1ccc(OC(COc2ccccc2)Cn2ccnc2)c(F)c1` (stereo unspecified) returned an inhibition at 10 µg/mL in data set [1] of 98.2%. Further, the IC50 in data set [2] (setting [11]) was found to be 5.13 µg/mL (≈ 14.4 µM). Further, the cytotoxic concentration (CC50) in data set [3] was 29.6 µg/mL (≈ 82.8 µM). Moreover, in data set [4], the “Ratio CC50/IC50” value was 5.76.
In the same order, the values of `CC(CCn1ccnc1)Oc1ccc(C(F)(F)F)cc1` (stereo unspecified) are 100%, 8.08 µg/mL (≈ 28.4 µM), 7.5 µg/mL (≈ 26.4 µM) and 0.88.
Compound `CC(CCn1ccnc1)Oc1ccc([N+](=O)[O-])cc1` (stereo unspecified) yielded an inhibition at 10 µg/mL in data set [1] of 100%. The IC50 entry in data set [2] was “Not Active”. In data set [3], this compound returned a CC50 of 24.1 µg/mL (≈ 92.2 µM).
With `O=[N+]([O-])c1ccccc1OC(CCn1ccnc1)c1ccccc1` (stereo unspecified), testing at 10 µg/mL in data set [1] gave an inhibition of 100%. The half-inhibitory concentration (IC50) in data set [2] (setting [11]) turned out to be 0.48 µg/mL (≈ 1.48 µM). In addition, it took 18 µg/mL (≈ 55.5 µM) to reach half-maximal cytotoxicity in data set [3] (CC50). The compound further yielded an inhibition in vivo at 50 mg/kg in [5] of 52%.
Consider `CC(CCn1ccnc1)Oc1ccccc1[N+](=O)[O-]` (stereo unspecified), for which, in [1], at 10 µg/mL the inhibition was 100%. The IC50 in data set [2] (setting [11]) worked out at 8.43 µg/mL (≈ 32.3 µM). Also, the cytotoxic concentration (CC50) in data set [3] is over 100 µg/mL. For the same compound, the “Ratio CC50/IC50” value in data set [4] is over 11.86.
In the case of `O=[N+]([O-])c1ccccc1OC(COc1ccccc1)Cn1ccnc1` (stereo unspecified), in data set [1], the inhibition at 10 µg/mL stood at 95.5%. Besides, the half-maximal inhibitory concentration (IC50) in data set [2] (setting [11]) came out at 4.82 µg/mL (≈ 14.2 µM). The same compound came in with a CC50 in data set [3] of 36.2 µg/mL (≈ 107 µM). Further, in data set [4], the “Ratio CC50/IC50” value is 7.51.
In the same order, the values of `O=[N+]([O-])c1ccc(OC(Cn2ccnc2)c2ccccc2)cc1` (stereo unspecified) are 95.5%, 3.71 µg/mL (≈ 12 µM), 25.2 µg/mL (≈ 81.5 µM) and 6.79.
For `CC(CCn1ccnc1)Oc1ccc([N+](=O)[O-])cc1C(F)(F)F` (stereo unspecified), in data set [1], testing at 10 µg/mL gave an inhibition of 100%. Moreover, the half-maximal inhibitory concentration (IC50) in [2] (setting [11]) was found to be 9.97 µg/mL (≈ 30.3 µM). Moreover, in data set [3], the half-maximal cytotoxic concentration (CC50) stood at 7.73 µg/mL (≈ 23.5 µM). For the same compound, in [4], the “Ratio CC50/IC50” value was determined as 0.97.
In turn, `O=[N+]([O-])c1ccc(OC(CCn2ccnc2)c2ccccc2)c(F)c1` (stereo unspecified) returned an inhibition at 10 µg/mL in [1] of 96.3%. Besides, in data set [2] (setting [11]), the IC50 worked out at 2.83 µg/mL (≈ 8.29 µM). Also, in data set [3], it took 25.1 µg/mL (≈ 73.5 µM) to reach half-maximal cytotoxicity (CC50). Further, the “Ratio CC50/IC50” value in data set [4] was determined as 8.86.
As for `N=C(N)c1ccc(OCCCCCOc2ccc(C(=N)N)cc2)cc1` [PENTAMIDINE], the IC50 in data set [2] (setting [11]) is 12.1 µg/mL (≈ 35.6 µM). In addition, in [6], the inhibition in vivo at 40 mg/kg came to 92%.
For the compound `FC(F)(F)c1ccc(OC(COc2ccccc2)Cn2ccnc2)cc1` (stereo unspecified), the inhibition at 10 µg/mL in data set [1] came to 100%. The IC50 in data set [2] (setting [11]) was determined as 0.56 µg/mL (≈ 1.55 µM). For the same compound, the CC50 in data set [3] is 17.9 µg/mL (≈ 49.3 µM). The “Ratio CC50/IC50” value in [4] was determined as 31.89. Besides, the inhibition in vivo at 50 mg/kg in data set [5] came to 58%.
With sodium stibogluconate, the Ratio CC50/IC50 in [7] is 6.38. This compound returned an inhibition in data set [8] of 84.1%.
For the compound `O=[N+]([O-])c1ccc(OC(Cn2ccnc2)c2ccccc2)c(F)c1` (stereo unspecified), the inhibition at 10 µg/mL in data set [1] came to 94.6%. In data set [2] (setting [11]), the IC50 stood at 2.76 µg/mL (≈ 8.43 µM). The compound also registered a cytotoxic concentration (CC50) in data set [3] of 21.2 µg/mL (≈ 64.9 µM). In data set [4], the “Ratio CC50/IC50” value is recorded as 7.69.
For the compound `O=[N+]([O-])c1ccccc1OC(Cn1ccnc1)c1ccccc1` (stereo unspecified), at 10 µg/mL the inhibition in data set [1] was 97.5%. The IC50 in data set [2] (setting [11]) amounted to 2.25 µg/mL (≈ 7.27 µM). In data set [3], this compound came in with a CC50 of 25.1 µg/mL (≈ 81.3 µM). In addition, in data set [4], the “Ratio CC50/IC50” value turned out to be 11.17.
Regarding `FC(F)(F)c1ccc(OC(CCn2ccnc2)c2ccccc2)cc1` (stereo unspecified), testing at 10 µg/mL in data set [1] gave an inhibition of 100%. Further, in [2] (setting [11]), the IC50 worked out at 0.47 µg/mL (≈ 1.36 µM). In data set [3], this compound had a CC50 of 17.2 µg/mL (≈ 49.8 µM). In addition, the “Ratio CC50/IC50” value in data set [4] stood at 36.68. In data set [5], this compound had an inhibition in vivo at 50 mg/kg of 60%.
In the case of `O=[N+]([O-])c1ccc(OC(CCn2ccnc2)c2ccccc2)cc1` (stereo unspecified), in [1], the inhibition at 10 µg/mL worked out at 99%. In [2] (setting [11]), the 50% inhibitory concentration (IC50) was 3.82 µg/mL (≈ 11.8 µM). Half-maximal cytotoxicity in data set [3] (CC50) was put at 25.1 µg/mL (≈ 77.6 µM). The “Ratio CC50/IC50” value in [4] turned out to be 6.57.
Turning to `C[C@@H]1[C@H](O)[C@@H](C)/C=C/C=C/C=C/C=C/C=C/C=C/C=C/[C@H](O[C@@H]2O[C@H](C)[C@@H](O)[C@H](N)[C@@H]2O)C[C@@H]2O[C@](O)(C[C@@H](O)C[C@@H](O)[C@H](O)CC[C@@H](O)C[C@@H](O)CC(=O)O[C@H]1C)C[C@H](O)[C@H]2C(=O)O` [AMPHOTERICIN B], the IC50 in data set [2] (setting [11]) was 0.05 µg/mL (≈ 0.0541 µM); in [9], 0.008 µg/mL (≈ 0.00866 µM). Moreover, in [3], the midpoint of cytotoxicity, the CC50, lay at 7.24 µg/mL (≈ 7.83 µM). In addition, the “Ratio CC50/IC50” value in [4] worked out at 144.8. Further, the inhibition in vivo at 8 mg/kg in data set [10] worked out at 92.2%.
Consider `C[C@@H](Cn1ccnc1)[C@@H](Oc1ccccc1[N+](=O)[O-])c1ccccc1` (relative stereo), for which the inhibition at 10 µg/mL in data set [1] came out at 95%. The half-maximal inhibitory concentration (IC50) in [2] (setting [11]) turned out to be 2.27 µg/mL (≈ 6.73 µM). The compound also came in with a 50% cytotoxic concentration (CC50) in data set [3] of 22.1 µg/mL (≈ 65.7 µM). Also, the “Ratio CC50/IC50” value in data set [4] came to 9.75.
Take `O=[N+]([O-])c1ccc(OC(COc2ccccc2)Cn2ccnc2)cc1` (stereo unspecified): the inhibition at 10 µg/mL in [1] was 93.8%. The IC50 in [2] (setting [11]) is 5.62 µg/mL (≈ 16.6 µM). In addition, the CC50 in data set [3] turned out to be 28.1 µg/mL (≈ 82.9 µM). Moreover, the “Ratio CC50/IC50” value in data set [4] is on record as 5.
In data set [1], `FC(F)(F)c1ccc(OC(Cn2ccnc2)c2ccccc2)cc1` (stereo unspecified) came in with an inhibition at 10 µg/mL of 98.6%. For the same compound, in data set [2] (setting [11]), the IC50 is 2.05 µg/mL (≈ 6.17 µM). The same compound returned a CC50 in data set [3] of 28.4 µg/mL (≈ 85.6 µM). Also, the “Ratio CC50/IC50” value in data set [4] came to 13.85. In data set [5], this compound showed an inhibition in vivo at 50 mg/kg of 46%.
With `CC(CCn1ccnc1)Oc1ccc([N+](=O)[O-])cc1F` (stereo unspecified), the inhibition at 10 µg/mL in data set [1] was 100%. The concentration for half-maximal inhibition (IC50) entry in [2] was “Not Active”. The midpoint of cytotoxicity in data set [3], the CC50, lay at 15 µg/mL (≈ 53.7 µM).

By inhibition is commonly meant the drop in the measured response relative to a control, in per cent. What is called IC50 is the midpoint of a concentration-inhibition curve. A word on the CC50: it is the concentration at which the toxic effect on the cells reaches its halfway point. Low readings indicate harm at low concentration, high ones better tolerance by the cells. Broadly, the inhibition in vivo is the drop in the measured response relative to a control, in per cent. Lower therefore signals a response near the control.
